Laboratory results: ChEMBL document CHEMBL1275251, “Mutant selection window and characterization of allelic diversity for ciprofloxacin-resistant mutants of Rhodococcus equi” (Antimicrob Agents Chemother, 2010)
Converted amounts (≈) assume the structure as drawn. The source made the active and inactive calls. The calls are words filed in the database; no cut-off is given here.

Legend:
Prescottella equi [1] = assay: Antibacterial activity against Rhodococcus equi ATCC 6939T harboring GyrA Ser83Ile mutation selected on 4 ug/ml of compound treated culture by broth microdilution method; assay type: functional, organism-based
Outline: (§1)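 Mutants were selected by plating at least 1 × 10^10 cells, grown 48 h at 35°C in brain heart infusion broth, on ciprofloxacin-containing Columbia blood agar base for 4 days at 35°C. Each was confirmed by two passages at the selecting concentration and one drug-free passage. MIC was then read by broth microdilution in cation-supplemented Mueller-Hinton broth per CLSI M24-A. Each experiment was done twice.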

Prescottella equi [2] = assay: Antibacterial activity against Rhodococcus equi W5234 harboring GyrA Ser83Arg mutation selected on 6 ug/ml of compound treated culture by broth microdilution method; assay type: functional; details: Rhodococcus (subgen. Prescottella) equi; outline: as §1
Prescottella equi [3] = assay: Antibacterial activity against Rhodococcus equi W5234 harboring GyrA Asp87Asn mutation selected on 4 ug/ml of compound treated culture by broth microdilution method; assay type: functional; details: Rhodococcus (subgen. Prescottella) equi; outline: as §1
Prescottella equi [4] = assay: Antibacterial activity against Rhodococcus equi ATCC 6939T selected on 8 ug/ml of compound treated culture by broth microdilution method; assay type: functional, organism-based; outline: as §1
Prescottella equi [5] = assay: Antibacterial activity against Rhodococcus equi W5234 isolated from HIV-positive patient; assay type: functional; details: Rhodococcus (subgen. Prescottella) equi
Outline: (§2)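 Cells grown 48 h at 35°C with shaking in brain heart infusion broth, then resuspended. MIC by broth microdilution in cation-supplemented Mueller-Hinton broth per CLSI M24-A. For MIC99 and MPC, ≥1 × 10^10 cells were plated on Columbia blood agar base containing a range of ciprofloxacin concentrations and incubated 4 days at 35°C. Resistant-colony fraction relative to CFU on drug-free plates was plotted against concentration. Run twice.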

Prescottella equi [6] = assay: Antibacterial activity against Rhodococcus equi W5234 selected on 2 ug/ml of compound treated culture by broth microdilution method; assay type: functional; details: Rhodococcus (subgen. Prescottella) equi; outline: as §1
Prescottella equi [7] = assay: Antibacterial activity against Rhodococcus equi ATCC 6939T harboring GyrA Asp87Gly mutation selected on 4 ug/ml of compound treated culture by broth microdilution method; assay type: functional; details: Rhodococcus (subgen. Prescottella) equi; outline: as §1
Prescottella equi [8] = assay: Antibacterial activity against Rhodococcus equi ATCC 6939T harboring GyrA Ser83Arg mutation selected on 6 ug/ml of compound treated culture by broth microdilution method; assay type: functional, organism-based; outline: as §1
Prescottella equi [9] = assay: Antibacterial activity against Rhodococcus equi ATCC 6939T isolated from lung abscess of horse; assay type: functional; details: Rhodococcus (subgen. Prescottella) equi; outline: as §2
Prescottella equi [10] = assay: Antibacterial activity against Rhodococcus equi ATCC 6939T harboring GyrA Ser83Arg mutation selected on 16 ug/ml of compound treated culture by broth microdilution method; assay type: functional; details: Rhodococcus (subgen. Prescottella) equi; outline: as §1
Prescottella equi [11] = assay: Antibacterial activity against Rhodococcus equi ATCC 6939T harboring GyrA Asp87Asn mutation selected on 4 ug/ml of compound treated culture by broth microdilution method; assay type: functional, organism-based; outline: as §1
Prescottella equi [12] = assay: Antibacterial activity against Rhodococcus equi W5234 harboring GyrA Asp87His mutation selected on 6 ug/ml of compound treated culture by broth microdilution method; assay type: functional; details: Rhodococcus (subgen. Prescottella) equi; outline: as §1
Prescottella equi [13] = assay: Antibacterial activity against Rhodococcus equi ATCC 6939T harboring GyrA Ser83Ile mutation selected on 16 ug/ml of compound treated culture by broth microdilution method; assay type: functional; details: Rhodococcus (subgen. Prescottella) equi; outline: as §1
Prescottella equi [14] = assay: Antibacterial activity against Rhodococcus equi ATCC 6939T selected on 2 ug/ml of compound treated culture by broth microdilution method; assay type: functional; details: Rhodococcus (subgen. Prescottella) equi; outline: as §1
Prescottella equi [15] = assay: Antibacterial activity against Rhodococcus equi W5234 harboring GyrB Asn464Asp mutation selected on 1 ug/ml of compound treated culture by broth microdilution method; assay type: functional; details: Rhodococcus (subgen. Prescottella) equi; outline: as §1
Prescottella equi [16] = assay: Antibacterial activity against Rhodococcus equi ATCC 6939T harboring GyrA Ser83Ile mutation selected on 12 ug/ml of compound treated culture by broth microdilution method; assay type: functional; details: Rhodococcus (subgen. Prescottella) equi; outline: as §1
Prescottella equi [17] = assay: Antibacterial activity against Rhodococcus equi W5234 harboring GyrA Asp87Tyr mutation selected on 4 ug/ml of compound treated culture by broth microdilution method; assay type: functional; details: Rhodococcus (subgen. Prescottella) equi; outline: as §1
Prescottella equi [18] = assay: Antibacterial activity against Rhodococcus equi ATCC 6939T harboring GyrA Asp87Asn mutation selected on 8 ug/ml of compound treated culture by broth microdilution method; assay type: functional; details: Rhodococcus (subgen. Prescottella) equi; outline: as §1
Prescottella equi [19] = assay: Antibacterial activity against Rhodococcus equi W5234 harboring GyrA Asp87Gly mutation selected on 8 ug/ml of compound treated culture by broth microdilution method; assay type: functional, organism-based; outline: as §1
Prescottella equi [20] = assay: Antibacterial activity against Rhodococcus equi W5234 selected on 8 ug/ml of compound treated culture by broth microdilution method; assay type: functional; details: Rhodococcus (subgen. Prescottella) equi; outline: as §1
Prescottella equi [21] = assay: Antibacterial activity against Rhodococcus equi W5234 harboring GyrA Ser83Arg mutation selected on 12 ug/ml of compound treated culture by broth microdilution method; assay type: functional; details: Rhodococcus (subgen. Prescottella) equi; outline: as §1
Prescottella equi [22] = assay: Antibacterial activity against Rhodococcus equi ATCC 6939T harboring GyrA Ser83Arg mutation selected on 4 ug/ml of compound treated culture by broth microdilution method; assay type: functional, organism-based; outline: as §1
Prescottella equi [23] = assay: Antibacterial activity against Rhodococcus equi W5234 selected on 4 ug/ml of compound treated culture by broth microdilution method; assay type: functional; details: Rhodococcus (subgen. Prescottella) equi; outline: as §1
Prescottella equi [24] = assay: Antibacterial activity against Rhodococcus equi W5234 harboring GyrA Ser83Arg mutation selected on 2 ug/ml of compound treated culture by broth microdilution method; assay type: functional; details: Rhodococcus (subgen. Prescottella) equi; outline: as §1
Prescottella equi [25] = assay: Antibacterial activity against Rhodococcus equi W5234 harboring GyrA Gly81Cys mutation selected on 4 ug/ml of compound treated culture by broth microdilution method; assay type: functional, organism-based; outline: as §1

In the case of `O=C(O)c1cn(C2CC2)c2cc(N3CCNCC3)c(F)cc2c1=O` [CIPROFLOXACIN], the MIC (Prescottella equi [1]) is reported as “inactive”, the MIC (Prescottella equi [2]) is reported as 32 µg/mL (≈ 96.6 µM) and the MIC (Prescottella equi [3]) is reported as 16 µg/mL (≈ 48.3 µM). The MIC (Prescottella equi [4]) was “inactive”, the MIC (Prescottella equi [5]) was 0.5 µg/mL (≈ 1.51 µM) and the MIC (Prescottella equi [6]) was 2 µg/mL (≈ 6.04 µM). For the same compound, the MIC (Prescottella equi [7]) was 8 µg/mL (≈ 24.1 µM), the MIC (Prescottella equi [8]) was “inactive” and the MIC99 (Prescottella equi [9]) was 0.42 µg/mL (≈ 1.27 µM). The MIC (Prescottella equi [10]) was 32 µg/mL (≈ 96.6 µM), the MIC (Prescottella equi [11]) was “inactive” and the MIC (Prescottella equi [12]) was 16 µg/mL (≈ 48.3 µM). It also gave an MIC (Prescottella equi [13]) of 64 µg/mL (≈ 193 µM), an MIC (Prescottella equi [14]) of 2 µg/mL (≈ 6.04 µM) and an MIC (Prescottella equi [15]) of 4 µg/mL (≈ 12.1 µM). For the same compound, the MIC (Prescottella equi [16]) was 128 µg/mL (≈ 386 µM), the MIC (Prescottella equi [17]) was 8 µg/mL (≈ 24.1 µM) and the MIC (Prescottella equi [18]) was 32 µg/mL (≈ 96.6 µM). The MIC (Prescottella equi [19]) was “inactive”, the MIC (Prescottella equi [20]) was 16 µg/mL (≈ 48.3 µM) and the MIC (Prescottella equi [21]) was 64 µg/mL (≈ 193 µM). The MIC (Prescottella equi [22]) was “inactive”, the MIC (Prescottella equi [23]) was 8 µg/mL (≈ 24.1 µM) and the MIC (Prescottella equi [24]) was 8 µg/mL (≈ 24.1 µM). For the same compound, the MIC (Prescottella equi [25]) was “inactive”.
